From PubChem BioAssay
A selection: hits, their analogues and other compounds. The true share with any hit is near 1.4%.
Redox H2O2 prof: compounds producing H2O2 with reducing agent – biochemical, NIH compound library profiling, artefact control for MLSCN library redox annotation, primary screen. DTT-dependent redox cycling H2O2, phenol red/HRP absorbance; 100% = 100 µM peroxide control, 0% = buffer. activation, % at 10 µM. 0.03% of 200,000 active. AID 878;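 active = activation of at least 50% relative to the plate's high and low controls in the primary single-dose screen; inactive = activation below 50%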;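 also: compound incubated with DTT at 0.8 mM final as the reducing agent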
GSTO1 inh: GSTO1 inhibition, counter-screen for RBBP9 inhibitors. recombinant GSTO1, activity-based probe fluorescence polarization. inhibition, % at 5.96 µM. 1.1% of 300,000 active;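 active = inhibition above the campaign mean inhibition plus 3 SD, cut at about 35% in these data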;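 also: 0% = GSTO1-1 with DMSO and 100% = wells lacking GSTO1-1 enzyme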
Target sequence (P78417 whole entry, looked up): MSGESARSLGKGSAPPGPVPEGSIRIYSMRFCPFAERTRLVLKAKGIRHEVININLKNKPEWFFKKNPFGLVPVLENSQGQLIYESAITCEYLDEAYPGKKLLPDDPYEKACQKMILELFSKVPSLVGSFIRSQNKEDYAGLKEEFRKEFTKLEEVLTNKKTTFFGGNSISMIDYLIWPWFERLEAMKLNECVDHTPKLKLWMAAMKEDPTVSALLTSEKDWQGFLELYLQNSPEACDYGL
Apaf-1 inh: inhibitors of human Apaf-1 apoptosome; 0.71% of 330,000 active; reconstituted apoptosome caspase-3 activity, DEVD-Rh110 fluorescence; AID 489030; inhibition, % at 20 µM; active = inhibition of at least 40% at 20 µM;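 also: plate controls were DMSO wells for no effect and DEVD-CHO caspase inhibitor wells for full effect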
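Material: reconstituted apoptosome with Apaf-1, cytochrome c, caspase-9, procaspase-3, dATP / Buffer or medium: pH 7.5 Hepes buffer with CHAPS, BSA, DTT / Also added: cytochrome c with DEVD-Rh110 / Schedule: compound with Apaf-1, dATP, procaspase-3 30 min, then 50 min reaction, room temperature / Technique: rhodamine 110 fluorescence at Ex 480/Em 540 nm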
HKDC1 inh: blocks human hexokinase HKDC1 activity. Q2TB90. recombinant HKDC1, G6PDH/diaphorase resazurin coupled fluorescence. inhibition, % at 20 µM. 0.16% of 340,000 active;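 active = inhibition above about 35% when tested at 20 µM, limit read from the data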;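 also: plate controls were DMSO wells with enzyme for no effect and DMSO wells lacking enzyme for full effect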
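Incubation: 90 min at room temperature in dark / Material: recombinant HKDC1 (HK5) hexokinase enzyme, produced in-house / Quantity: enzyme 5 µg/mL final / Compound: one dose of 20 µM, 1% DMSO / Reagent: glucose and ATP substrates / Buffer or medium: Tris pH 8.0 buffer with MgCl2, Tween-20, BSA, BME / Technique: resorufin fluorescence at 613 nm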
SUMO HTRF inh: blocks human SUMOylation mediated by UBC9; HTRF SUMOylation assay, SAE1/SAE2 + UBC9, in vitro; inhibition, % at 35 µM; 0.36% of 290,000 active; in the data active = inhibition above about 50%, passing the limit was not always enough
Target sequence (P63279 whole entry, looked up): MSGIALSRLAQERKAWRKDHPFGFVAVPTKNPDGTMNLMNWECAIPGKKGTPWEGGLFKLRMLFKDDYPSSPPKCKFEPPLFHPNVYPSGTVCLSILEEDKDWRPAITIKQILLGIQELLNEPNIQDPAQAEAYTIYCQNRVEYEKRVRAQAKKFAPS
GSTO1 inh conf: confirmation of human GSTO1 inhibitors | shares compounds with GSTO1 inh | recombinant GSTO1, probe fluorescence polarization | inhibition, % at 5.96 µM | 54% of 2,400 active;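 active = inhibition above the primary screen's cutoff, its mean inhibition plus 3 SD, cut at about 35% in these data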;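 also: loss of polarization as inhibitors block binding of rhodamine sulfonate ester activity probe; 0% = GSTO1 with DMSO and 100% = wells lacking GSTO1 enzyme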
GSTO1 recomb ABPP: GSTO1 (human) inhibition by gel ABPP; shares compounds with GSTO1 inh; recombinant GSTO1, gel ABPP SE-Rh probe fluorescence; inhibition, % at 1 µM; 30% of 130 active;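 active = inhibition of the enzyme GSTO1 above about 75%, limit read from the data; inactive = inhibition below that limit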
* = called active by the depositor; nt = not tested or not shown; ! = not confirmed by another sample.

SMILES | Redox H2O2 prof | GSTO1 inh | Apaf-1 inh | HKDC1 inh | SUMO HTRF inh | GSTO1 inh conf | others
O=C(c1ccc(CNS(=O)(=O)c2cccc(Cl)c2)cc1)N1CCCCC1 | nt | 0 | 3 | 3 | -2 | nt
Cc1ccc(N(CC2CO2)S(=O)(=O)c2ccc([N+](=O)[O-])cc2)cc1 (configuration not stated) | nt | 88* | 12 | -2 | 24 | 85* | GSTO1 recomb ABPP=45
O=C1CCC/C(=N/Nc2ccc(Cl)cc2)C1 | 0 | 40* | 11 | 5 | -7 | 7
Cc1onc(-c2ccccc2)c1C(=O)OCC(=O)NC(=O)c1ccccc1 | nt | 0 | 9 | -1 | nt | nt
O=C(CNCc1cccc(Cl)c1)N1CCc2ccccc2C1 | nt | -1 | 5 | -5 | 17 | nt
CN(O)/C=c1/ccc2c(n1)C(=O)C=CC=2 | 0 | 64* | -2 | 11 | -29 | 21
COC(=O)C1Cc2ccccc2CN1C(=O)CCl (configuration not stated) | -2 | 90* | -11 | -2 | 7 | 99*
CC(=O)Nc1nc2ccccc2n1Cc1ccccc1 | -3 | 6 | -20 | -5 | 4 | nt
O=C(Nc1cccc(S(=O)(=O)NC2=NCCCCC2)c1)c1cc(-c2ccncc2)nc2ccccc12 | -1 | -7 | 18 | 12 | 8 | nt
CCOC(=O)C1=C(C)OC(N)=C(C#N)C1c1cc2c(cc1[N+](=O)[O-])OCO2 (configuration not stated) | 0 | 46* | 17 | 5 | 42 | 17
COc1ccc(NC(=S)NC(NC(=O)CCl)C(Cl)(Cl)Cl)c([N+](=O)[O-])c1 (configuration not stated) | 0 | 92* | 17 | 19 | 2 | 97*
Cc1[nH]n(-c2ccccc2)c(=O)c1N=Nc1c(O)cc(S(=O)(=O)N(C)C)c2ccccc12 | nt | 47* | 23 | -5 | nt | 71*
Cc1cccc(-c2oc3ccc(-c4ccc5c(c4)OCO5)cc3c2/C=C/c2ccc(N)cc2)c1 | nt | 6 | -6 | -2 | 17 | nt
COCCn1cnnc1SCC(=O)c1ccc(S(=O)(=O)N2CCCC2)cc1 | 0 | 61* | 13 | -1 | 21 | 61*
CC(=O)N1CCc2[nH]c3ccc(C)cc3c2C1 | nt | 54* | 37 | 0 | 4 | 2
NC(=O)c1cc(S(=O)(=O)NCCc2ccc(S(N)(=O)=O)cc2)cs1 | nt | 1 | -2 | -5 | 16 | nt
Cc1ccc(NC(=O)[C@@H]2CCCN2S(=O)(=O)c2ccc(Cl)cc2)cc1 | nt | nt | 6 | -8 | nt | nt
COc1ccc2nc(Nc3sc4c(c3C(N)=O)CCCC4)sc2c1 | 0 | 42* | 17 | 1 | 5 | 25
NC(=O)C1CCN(c2nc3ccccc3nc2NS(=O)(=O)c2ccc(Br)cc2)CC1 | nt | nt | 3 | 6 | nt | nt
O=C(COC(=O)c1nn(CCO)c(=O)c2ccccc12)Nc1ccc(Cl)c(Cl)c1 | nt | nt | 3 | -4 | nt | nt
COc1ccc(NC(=O)c2cc(-c3ccccc3)nc3c2cnn3C(C)C)c(OC)c1 | nt | nt | 15 | 6 | nt | nt
C=CCN1C=C2C(=O)C(C)(OC(=O)c3ccco3)C(=O)C(C=C)=C2C=C1C1CC1 (configuration not stated) | nt | 39* | 23 | nt | nt | 12
CC1=CC(=O)c2ccccc2C1=O | 0 | 39*! | -2 | 0 | -29 | 50*
Cc1ccc(S(=O)(=O)N2CCN(Cc3csc(C)n3)CC2)cc1 | nt | 25 | 0 | 3 | -4 | nt
CCN(C(=O)Cn1cc(C(=O)C(=O)N2CCOCC2)c2ccccc21)c1ccccc1 | nt | 67* | -7 | -2 | 12 | 2
SMILES | Redox H2O2 prof | GSTO1 inh | Apaf-1 inh | HKDC1 inh | SUMO HTRF inh | GSTO1 inh conf | others
NS(=O)(=O)c1ccc2nc(NC(=O)c3ccc4c(c3)OCCO4)sc2c1 | nt | 42* | -18 | -6 | -2 | -1
Nc1cc2nc3ccccc3oc-2cc1=O | nt | 68* | 48* | 26 | 21 | 50*
Oc1ccc(/C=N/N2CCCCC2)cc1O | nt | 40* | 2 | 0 | 6 | 8
O=C(CCN1C(=O)S/C(=C\c2ccccc2)C1=O)Nc1ccc(S(=O)(=O)Nc2nccs2)cc1 | 16 | -4 | 0 | 16 | -8 | nt
COc1ccc(Cl)cc1NC(=O)CN1C(=O)CC(C)S(=O)(=O)c2ccccc21 (configuration not stated) | 0 | 5 | 1 | 7 | -1 | nt
Oc1ccccc1N=Cc1c(O)ccc2ccccc12 | nt | nt | 29 | 10 | 51 | nt
O=c1c(O)c(-c2ccc(O)c(O)c2)oc2cc(O)cc(O)c12 | nt | 57* | 19 | 3 | 5 | 66*
CNC(=O)COC(=O)c1cc(-c2ccco2)nc2ccccc12 | nt | 40* | 5 | 13 | 63* | 9
COC(=O)CC1C(=O)NC2CCCCC2N1C(=O)CCl (configuration not stated) | nt | 54* | -12 | -1 | 8 | 79*
Cc1ccc(NC(=O)c2cc(CC(C)C)nc3ccccc23)cc1 | nt | 42* | 2 | 6 | -8 | 4
Cc1cc(=O)c2c([nH]1)c(C)cc1[nH]c(C)c(C)c12 | nt | nt | -1 | -1 | nt | nt
C=CCN1C=C2C(=O)C(C)(OC(=O)C3CCCC3)C(=O)C=C2C=C1c1ccsc1 (configuration not stated) | nt | 41* | 34 | 21 | 11 | 5
Nc1c(S(=O)(=O)O)cc(NC(=O)c2ccccc2)c2c1C(=O)c1ccccc1C2=O | nt | 41* | 25 | 26 | 33 | 63*
O=C(O)Cc1cc(I)c(Oc2ccc(O)c(I)c2)c(I)c1 | -1 | 62* | 28 | nt | 31 | 56*
COc1cc(/C=C/c2[nH]c(=O)[nH]c(=O)c2[N+](=O)[O-])cc(OC)c1O | nt | nt | -8 | 13 | -12 | nt
CC(C)(C)c1ccc2c(c1)C(=O)c1ccccc1C2=O | 3 | 3 | 17 | -3 | -18 | nt
CCOC(=O)Cc1nnc(NC(=O)CSc2ccc(C)cc2)s1 | 2 | 4 | 6 | -4 | 7 | nt
Cc1ccc(S(=O)(=O)N(CC2CO2)c2cc(Cl)ccc2Cl)cc1 (configuration not stated) | nt | 85* | 11 | -2 | -2 | 91* | GSTO1 recomb ABPP=0
CCOc1ccccc1NC(=O)COC(=O)C(CC)c1ccccc1 (configuration not stated) | 0 | 2 | 16 | 16 | -10 | nt
CCOC(=O)c1sc2nc(C)nc(NC3CCC(O)CC3)c2c1C (configuration not stated) | nt | -12 | -4 | -2 | 12 | nt
CN(C)CCCNC(=O)/C(=C/c1ccc(-c2ccc([N+](=O)[O-])cc2)o1)NC(=O)c1ccccc1 | nt | 8 | 9 | -5 | -1 | nt
Cc1cc(C)n2cc(CSc3nnnn3-c3ccccc3)nc2n1 | 2 | -3 | 1 | 3 | -12 | nt
Cc1nc2c(O)cccc2cc1CO | nt | 50* | 6 | 8 | -16 | 4
CN1CCN(CCC(=O)N2c3ccccc3Sc3ccc(C(F)(F)F)cc32)CC1 | 0 | 4 | 4 | -10 | 5 | nt
